The results in this text go back to ChEMBL document CHEMBL1155970, “Synthesis and biological evaluation of quinic acid derivatives as anti-inflammatory agents” (Bioorg Med Chem Lett, 2009).

Data set [1] relates to Radical scavenging activity. As to the kind of experiment: Antioxidant activity assessed as DPPH radical scavenging activity by UV-visible spectrophotometry. It is filed as functional. In a few lines: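 DPPH stock at 0.625 mM in 50% acetone, stored at 4 °C in the dark; diluted daily to a 0.208 mM working solution. Samples in 50% acetone were mixed 1:1 with working DPPH, giving 0.104 mM DPPH initially. Mixtures were vortexed and read immediately at 515 nm against a 50% acetone blank, and remaining DPPH was calculated.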

Data set [2] relates to A549. As to the kind of experiment: Inhibition of human NF-kappaB in TNF-alpha-stimulated A549 cells assessed as secreted alkaline phosphatase level at 1 uM after 18 hrs. It is filed as cell-based. The gist of the method: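 The A549 NF-κB–SEAP reporter line was given TNF-α (10 ng/mL) plus compound at a single concentration, with dexamethasone as positive control. Supernatant SEAP was read 18 h later by chemiluminescence. Results are expressed as % inhibition relative to TNF-α alone, mean ± standard deviation, n = 3.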

The nature of data set [3]: Inhibition of human NF-kappaB in TNF-alpha-stimulated A549 cells assessed as secreted alkaline phosphatase level after 18 hrs. It is filed as cell-based. Particulars: A549, 18 h. The gist of the method:
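Type II-like A549 cells stably carrying an NF-κB response element–SEAP reporter were plated overnight at 6 × 10⁴ cells/well. They were then stimulated with human recombinant TNF-α (10 ng/mL) together with compound. After 18 h, supernatant SEAP was measured by chemiluminescence and normalized to lysate total protein (BCA). IC50 came from dose–response curves, n = 3 separate experiments.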

For data set [4], the system named is A549. Nature of the data set: Cytotoxicity against human A549 cells after 2 hrs by MTS assay. The following applies: a549, 18 h, in the assay text read “18 hrs” for “2 hrs”. It is filed as cell-based. In a few lines:
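A549SN cells were plated at 1 × 10⁴ per well and held 24 h at 37 °C, then treated in duplicate for 18 h alongside vehicle and medium-only controls. Viability was read by MTS: formazan absorbance at 490 nm after 2 h, with the media-only background subtracted.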
Background: Formazan colour is commonly taken as a measure of viable cells.

The source made the active and inactive calls. No cut-off for these calls is given here.

As to `O=C1O[C@H]([C@@H](O)CO)C(O)=C1O`, the outcome in data set [1] was Active.
Consider `NCCNC(=O)[C@]1(O)C[C@@H](O)[C@@H](O)[C@H](O)C1`, for which the result with A549 [2] was Active.
`CC(C)(C)OC(=O)NCCNC(=O)[C@]1(O)C[C@@H](O)[C@@H](O)[C@H](O)C1`: in the data set with A549 [2], the result was Active.
Regarding `O=C(O)/C=C/c1ccc(O)c(O)c1`, the outcome in data set [1] was Active.
As to `CCCNC(=O)[C@]1(O)C[C@@H](O)[C@@H](O)[C@H](O)C1`, the result with A549 [2] was Active. Moreover, the concentration for half-maximal inhibition (IC50) in data set [3] came out at 2830 nM. The result in data set [1] was inactive. Also, in the data set on A549 [4], the Activity result is on record as “Not Active”.
On to `O=C(/C=C/c1ccc(O)c(O)c1)O[C@@H]1C[C@](O)(C(=O)O)C[C@@H](O)[C@H]1O`, for which the outcome in data set [1] was Active.
As for `CC(=O)O[C@@H]1C[C@](OC(C)=O)(C(=O)O)C[C@@H](OC(C)=O)[C@H]1OC(C)=O`, the outcome with A549 [2] was inactive.
Consider `O=C(O)[C@]1(O)C[C@@H](O)[C@@H](O)[C@H](O)C1` [QUINIC ACID], for which the outcome in data set [1] was inactive. In addition, the Activity entry in the data set on A549 [4] is “Not Active”.
`CC(C)NC(=O)[C@]1(O)C[C@@H](O)[C@@H](O)[C@H](O)C1`: the outcome in the data set on A549 [2] was Active.

One may read the IC50 as the point on the concentration scale where inhibition reaches its midpoint.
